Measurements reported in ChEMBL document CHEMBL1144656, “Synthesis and biological evaluation of nitric oxide-releasing derivatives of oleanolic acid as inhibitors of HepG2 cell apoptosis” (2007).
The source made the active and inactive calls. The rule behind the calls is not given here.

Key:
[1] = Production of nitric oxide by in vitro Griess assay; type: functional
Summary of the method: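 NO release estimated as nitrite by Griess reaction in vitro: chromophore formed for 10 min at 30 °C, absorbance at 540 nm, reported as ng/ml.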

[2] = species on record: Homo sapiens; experiment: Protective effect on anti-Fas induced apoptosis in human Hep3b p53-/- cells 1 nM by LDH assay; type: functional, cell-based
[3] = system: HepG2; experiment: Inhibition of anti-Fas induced apoptosis in human HepG2 cells at 1 nM by LDH assay; type: functional, cell-based
Summary of the method: (§1)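 HepG2 cells, 10^4/well in triplicate, in phenol-red-free DMEM with 4% FCS and 2 µg/ml cycloheximide. Apoptosis induced with anti-Fas (CH-11 at 50 ng/ml or DX2 at 1.5 µg/ml) with or without test agent, 18 h at 37 °C, 5% CO2. Supernatant LDH activity read at O.D. 490/650. Untreated cells and 1% Triton X-100 served as 0% and 100% cytotoxicity references for % protection. Means of three independent experiments.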

[4] = system: HepG2; experiment: Inhibition of anti-Fas induced apoptosis in human HepG2 cells at 10 nM by LDH assay; type: functional, cell-based; summary of the method: as §1
[5] = species on record: Homo sapiens; experiment: Protective effect on anti-Fas induced apoptosis in human Hep3b p53-/- cells 10 nM by LDH assay; type: functional, cell-based
[6] = system: Rattus norvegicus; experiment: Inhibition of CCl4-induced hepatic fibrosis in rat at 128 mg/kg, po; type: functional, organism-based; parameters: dose 128 mg/kg
[7] = species on record: Homo sapiens; experiment: Protective effect on anti-Fas induced apoptosis in human Hep3b p53-/- cells 0.1 nM by LDH assay; type: functional, cell-based
[8] = system: HepG2; experiment: Inhibition of anti-Fas induced apoptosis in human HepG2 cells at 0.1 nM by LDH assay; type: functional, cell-based; summary of the method: as §1
[9] = system: Rattus norvegicus; experiment: Inhibition of CCl4-induced liver damage in rat at 128 mg/kg, po; type: functional, organism-based; parameters: dose 128 mg/kg
[10] = system: HepG2; experiment: Protective effect on anti-Fas induced apoptosis in human HepG2 cells by LDH assay; type: functional; summary of the method: as §1
[11] = system: HepG2; experiment: Inhibition of anti-Fas induced apoptosis in human HepG2 cells at 0.1 uM by LDH assay; type: functional, cell-based; summary of the method: as §1
[12] = species on record: Homo sapiens; experiment: Protective effect on anti-Fas induced apoptosis in human Hep3b p53-/- cells 0.1 uM by LDH assay; type: functional, cell-based

COc1cc(/C=C/C(=O)OCCCCO[N+](=O)[O-])ccc1OC(=O)[C@]12CCC(C)(C)C[C@H]1C1=CC[C@@H]3[C@@]4(C)CC[C@H](OC(=O)C(F)(F)F)C(C)(C)[C@@H]4CC[C@@]3(C)[C@]1(C)CC2
Activity [1]: 12 ng/mL
Activity [2]: Active
Activity [3]: Active

CC1(C)CC[C@]2(C(=O)Oc3ccc(/C=C/C(=O)OCCCO[N+](=O)[O-])cc3)CC[C@]3(C)C(=CC[C@@H]4[C@@]5(C)CC[C@H](OC(=O)C(F)(F)F)C(C)(C)[C@@H]5CC[C@]43C)[C@@H]2C1
Activity [4]: Active
Activity [5]: Active
Activity [1]: 18 ng/mL

COc1cc(/C=C/C(=O)OCCCO[N+](=O)[O-])ccc1OC(=O)[C@]12CCC(C)(C)C[C@H]1C1=CC[C@@H]3[C@@]4(C)CC[C@H](OC(=O)C(F)(F)F)C(C)(C)[C@@H]4CC[C@@]3(C)[C@]1(C)CC2
Activity [6]: Active
Activity [7]: Active
Activity [8]: Active
Activity [1]: 12 ng/mL
Activity [9]: Active

COc1cc(/C=C/C(=O)OCCCCO[N+](=O)[O-])ccc1OC(=O)CC[C@@H](C)[C@H]1CC[C@H]2[C@H]3C(CC[C@]12C)[C@@]1(C)CC[C@@H](O)C[C@H]1C[C@@H]3O (stereo partly drawn)
Activity [10]: 33.4%

COc1cc(/C=C/C(=O)OCCCCCCO[N+](=O)[O-])ccc1OC(=O)[C@]12CCC(C)(C)C[C@H]1C1=CC[C@@H]3[C@@]4(C)CC[C@H](OC(=O)C(F)(F)F)C(C)(C)[C@@H]4CC[C@@]3(C)[C@]1(C)CC2
Activity [1]: 21 ng/mL
Activity [11]: Active
Activity [12]: Active

CC1(C)CC[C@]2(C(=O)Oc3ccc(/C=C/C(=O)OCCCCO[N+](=O)[O-])cc3)CC[C@]3(C)C(=CC[C@@H]4[C@@]5(C)CC[C@H](OC(=O)C(F)(F)F)C(C)(C)[C@@H]5CC[C@]43C)[C@@H]2C1
Activity [1]: 20 ng/mL
Activity [12]: Active

COc1cc(C(=O)OCCCCO[N+](=O)[O-])ccc1OC(=O)[C@]12CCC(C)(C)C[C@H]1C1=CC[C@@H]3[C@@]4(C)CC[C@H](OC(=O)C(F)(F)F)C(C)(C)[C@@H]4CC[C@@]3(C)[C@]1(C)CC2
Activity [1]: 28 ng/mL
